Published values gathered from unrelated publications.
Protocols differ between the studies behind these lines. pEC50: −log10 of the molar value.
Read-out: cell growth or viability

Structure (SMILES)	cell line	assay	conditions	measurement	result
CC(C)(C)c1cnc(CSc2cnc(NC(=O)C3CCN(CCCCCCCCSc4cccc5c4CN(C4CCC(=O)NC4=O)C5=O)CC3)s2)o1 (stereo not shown)	HH	CCK-8	1 nM	viability	97.4%
CNc1ncc2c(/C=C/C(=O)N3CCC(OC)CC3)nn(CC3CCCO3)c2n1 (stereo not shown)	OE33	resazurin	5 days	pEC50	< 4.52
CC(=O)Nc1ccc(Oc2nnc(-c3ccc(Cl)cc3)c3ccccc23)cc1	HepG2	MTT	0.625 µM	cell death	88.3%
CC(C)(C)c1cnc(CSc2cnc(NC(=O)C3CCN(CCCCCSc4cccc5c4CN(C4CCC(=O)NC4=O)C5=O)CC3)s2)o1 (stereo not shown)	HH	CCK-8	0.2 µM	viability	0%
CC(=NNC(=O)c1ccccc1Cl)c1ccc(Nc2nnc(-c3ccc(Cl)cc3)c3ccccc23)cc1	HepG2	MTT	0.312 µM	cell death	19.8%
CC(C)(C)c1cnc(CSc2cnc(NC(=O)C3CCN(CCCCSc4cccc5c4C(=O)N(C4CCC(=O)NC4=O)C5=O)CC3)s2)o1 (stereo not shown)	HH	CCK-8	50 nM	viability	96.8%
CCOC(Cn1nc(/C=C/C(=O)N2CCC(OC)CC2)c2cnc(NC)nc21)OCC	OE33	resazurin	5 days	pEC50	< 4.52
CC(C)(C)c1cnc(CSc2cnc(NC(=O)C3CCN(CCCCCCCCSc4cccc5c4C(=O)N(C4CCC(=O)NC4=O)C5=O)CC3)s2)o1 (stereo not shown)	HH	CCK-8	0.25 µM	viability	0%
O=C(Nc1ccc(Oc2nnc(-c3ccc(Cl)cc3)c3ccccc23)cc1)c1ccccc1	HepG2	MTT	2.5 µM, 24 h	viability	3.4%
Nc1ncnc2c1c(/C=C/C(=O)O)nn2CC1CCCC1	OE33	resazurin	5 days	pEC50	< 4.52
CC(C)(C)c1cnc(CSc2cnc(NC(=O)C3CCN(C(=O)COCCOCCSc4cccc5c4C(=O)N(C4CCC(=O)NC4=O)C5=O)CC3)s2)o1 (stereo not shown)	HH	CCK-8	0.1 µM	viability	100%
Nc1ncnc2c1c(/C=C/C(=O)N1CCCCC1)nn2CC1CCCC1	OE33	resazurin	5 days	pEC50	< 4.52
CC(=NNC(N)=S)c1ccc(Nc2nnc(-c3ccc(Cl)cc3)c3ccccc23)cc1	HepG2	MTT	78 nM, 24 h	viability	95.6%
CNc1ncc2c(/C=C/C(=O)N3CCC(OC)CC3)nn(Cc3ccccc3)c2n1	OE33	resazurin	5 days	pEC50	5.13
CC(C)(C)c1cnc(CSc2cnc(NC(=O)C3CCN(C(=O)CCCSc4cccc5c4C(=O)N(C4CCC(=O)NC4=O)C5=O)CC3)s2)o1 (stereo not shown)	HH	CCK-8	0.2 µM	viability	96.7%
O=C(Nc1ccccc1)Nc1ccc(Oc2nnc(-c3ccc(Cl)cc3)c3ccccc23)cc1	HepG2	MTT	0.625 µM, 24 h	viability	5.31%
C=CC(=O)NC1CCN(c2ncc3ncnc(Nc4ccc(Oc5ccc6c(c5)ncn6C)c(C)c4)c3n2)CC1	NCI-H292			pEC50	7.08
CNc1ncc2c(/C=C/C(=O)N3CCC(OC)CC3)nn(CCC(C)C)c2n1	OE33	resazurin	5 days	pEC50	4.70
S=C(Nc1ccccc1)Nc1ccc(Oc2nnc(-c3ccc(Cl)cc3)c3ccccc23)cc1	HepG2	MTT	10 µM	cell death	97.2%
